High-throughput results deposited in PubChem BioAssay by several laboratories.
Apaf-1 inh – inhibitors of human Apaf-1 apoptosome; O14727; reconstituted apoptosome caspase-3 activity, DEVD-Rh110 fluorescence; inhibition, % at 20 µM; 0.71% of 330,000 active; active = inhibition of at least 40% at 20 µM;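 also: plate controls were DMSO wells for no effect and DEVD-CHO caspase inhibitor wells for full effect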
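System – cell-free apoptosome with Apaf-1, procaspase-3 and caspase-9 · Buffer or medium – pH 7.5 Hepes buffer with CHAPS, BSA, DTT · Also added – cytochrome c with DEVD-Rh110 · Times – 30 min compound preincubation, 50 min activation, room temperature · Technique – Rh110 fluorescence intensity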
SUMO HTRF inh – blocks human SUMOylation mediated by UBC9. 0.36% of 290,000 active. HTRF SUMOylation assay, SAE1/SAE2 + UBC9, in vitro. inhibition, % at 35 µM. AID 2006. P63279; in the data active = inhibition above about 50%, passing the limit was not always enough
GSTO1 counter – blocks human GSTO1 in RBBP9 counter-screen; P78417; recombinant GSTO1, activity-based probe fluorescence polarization; inhibition, % at 5.96 µM; 1.1% of 300,000 active; AID 1974;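 active = inhibition above the campaign mean inhibition plus 3 SD, cut at about 35% in these data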;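 also: 0% = GSTO1-1 with DMSO and 100% = wells lacking GSTO1-1 enzyme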
HKDC1 inh – HKDC1 (human) hexokinase inhibition; Q2TB90; recombinant HKDC1, G6PDH/diaphorase resazurin coupled fluorescence; inhibition, % at 20 µM; 0.16% of 340,000 active; AID 493160;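 active = inhibition above about 35% when tested at 20 µM, limit read from the data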;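 also: plate controls were DMSO wells with enzyme for no effect and DMSO wells lacking enzyme for full effect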
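System: Recombinant HKDC1 hexokinase | Amount: HKDC1 at 5 µg/mL | Reagent: Glucose with 1 mM ATP | Doses: Single 20 µM dose | Incubation: Reaction time 90 min, room temperature, protected from light | Signal: Coupled resazurin fluorescence, excitation 525 nm, emission 613 nm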
Redox H2O2 prof – compounds producing H2O2 with reducing agent – biochemical, NIH compound library profiling, artefact control for MLSCN library redox annotation, primary screen; DTT-dependent redox cycling H2O2, phenol red/HRP absorbance; 100% = 100 µM peroxide control, 0% = buffer; activation, % at 10 µM; 0.03% of 200,000 active; AID 878;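 active = activation of at least 50% relative to the plate's high and low controls in the primary single-dose screen; inactive = activation below 50%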;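 also: compound incubated with DTT at 0.8 mM final as the reducing agent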
HKDC1 act conf2 – confirmation of human HKDC1 activators; 14% of 740 active; recombinant HKDC1, G6PDH/diaphorase resazurin fluorescence; stronger effect = lower value; inhibition, % at 20 µM; shares compounds with HKDC1 inh;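 active = inhibition at or below a set negative limit, negative inhibition meaning the enzyme was activated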
Starred values were filed as active, the others as inactive; . = no result shown; ! = repeats disagree. The list is not random: actives were taken first. Their share in the collection is about 1.4%.

SMILES | Apaf-1 inh | SUMO HTRF inh | GSTO1 counter | HKDC1 inh | Redox H2O2 prof | HKDC1 act conf2
Cc1ccc(/C=C/c2nc3sc(C(=O)O)c(C)c3c(=O)[nH]2)cc1[N+](=O)[O-] | -19 | -4 | 4 | 47* | . | -27
COc1cc(N(C)C)ccc1C=c1c2ccccc2n2c1cc(-c1ccccc1)[n+]2C | . | . | . | 41* | . | 37
CCN1CCN(C(=O)c2ccc3c(c2)N(Cc2ccccc2F)C(=O)c2ccccc2S3(=O)=O)CC1 | 3 | 10 | 4 | -6 | . | .
Cn1c(=O)c2c(ncn2CCOc2cccc(Br)c2)n(C)c1=O | 4 | 6 | 7 | -4 | . | .
CC(OC(=O)c1ccccc1C(=O)N(C)C1CCCCC1)C(=O)NC1(C#N)CCCCC1 (configuration not stated) | 10 | . | . | -5 | . | .
Clc1ccc2[nH]c3c(c2c1)CCc1cn[nH]c1-3 | 19 | -3 | 4 | -5 | 0 | .
CC(NC1=CC(=O)c2cccnc2C1=O)C(O)c1ccccc1 (configuration not stated) | . | . | . | 46* | . | 43
O=C(OCC(=O)N1CCN(C(=O)c2ccco2)CC1)c1cc(-c2ccccc2)nc2ccccc12 | 22 | 5 | 3 | 37* | 1 | -23
Cc1onc(-c2ccccc2)c1C(=O)NC(=S)NNC(=O)c1ccccc1O | -15 | -82 | 1 | -45 | 0 | -17
O=C(NCCc1ccccc1)c1cnn2c(C(F)F)cc(C3CC3)nc12 | 1 | 25 | -2 | 47* | 0 | 60
CC[C@H](C)[C@@H](C(=O)NCCCCCCCCCCC(=O)N1CCN(C(=O)OC(C)(C)C)CC1)n1cc(CCCCCNC(=O)OC(C)(C)C)nn1 | 6 | . | 3 | -2 | . | .
N#Cc1ccc(CSc2nnc(NC(=O)c3ccc4ncsc4c3)s2)cc1 | 6 | -71 | -5 | 51* | 0 | 41
CC(C)N1CCN(Cc2ccc(OC3CCCC3)cc2)CC1CCO (configuration not stated) | -3 | 10 | -1 | -4 | . | .
O=C(O)c1ccccc1-c1c2cc(I)c(=O)c(I)c-2oc2c(I)c(O)c(I)cc12 | 17 | . | -196 | 69* | . | 43
Cc1ccc(S(=O)(=O)Nc2ccc(N=Nc3ccc(O)cc3)cc2)cc1 | 9 | -36 | -11 | -4 | 0 | .
COc1ccc(CN2CCn3nc(C(=O)NC(C)C)cc3C2=O)cc1 | -4 | 4 | 8 | -75 | -1 | -28
Cc1ccc(C(=O)NCCCN2CCOCC2)cc1S(=O)(=O)N1CCOCC1 | -6 | . | . | -1 | . | .
Cc1nc2c3cc(F)ccc3n(Cc3ccccc3)c2s1 | 12 | 6 | 2 | -60 | -1 | -61*
Cc1oc(C(C)(C)C)cc1C(=O)N1CCN(C(c2ccccc2)c2ccccc2)CC1 | -2 | 13 | 2 | 1 | . | .
O=C(NCCc1nnc2ccc(N3CCCCCC3)nn12)c1ccccc1F | 3 | 3 | 1 | -1 | . | .
CCN(CC)S(=O)(=O)c1cccc(C(=O)N/N=C(\C)c2ccc(O)cc2O)c1 | -7 | 20 | 9 | -43 | -1 | -19
O=NNc1nc2ccccc2n1Cc1ccccc1 | -2 | 10 | -14 | -40 | . | -44*
COc1ccccc1C(c1nnnn1C(C)C)N1CCN(C(=O)c2ccco2)CC1 (configuration not stated) | 0 | 15 | 4 | -6 | . | .
COc1cc(N=c2ssnc2Cl)cc(OC)c1 | -1 | 17 | -15 | -51 | 2 | -33
COc1ccc(CCC(C)N2CCOCC2)cc1 (configuration not stated) | -16 | 7 | -7 | -3 | . | .
SMILES | Apaf-1 inh | SUMO HTRF inh | GSTO1 counter | HKDC1 inh | Redox H2O2 prof | HKDC1 act conf2
S=C(NCCc1ccc(Cl)cc1)NCc1ccccc1 | 16 | -9 | 0 | -63 | . | -12
COc1ccc(/C(C)=N/NC(=O)c2cc(C)[nH]n2)c(OC)c1 | 5 | 22 | 8 | -7 | . | .
Cc1nonc1C(=O)N/N=C/c1ccncc1 | 4 | 11 | 2 | -2 | 0 | .
CCCCN1C(=O)C(=O)N(CC(=O)Nc2cc(Cl)ccc2OC)C1=O | -6 | . | . | -4 | . | .
Cc1cc(C)n2cc(CSc3nnc(-c4ccccc4)c(-c4ccccc4)n3)nc2n1 | . | . | . | 38* | . | 38
COc1ccccc1C(C)NC(=O)c1ccc(NC(=O)CC2SC(N3CCCC3)=NC2=O)cc1 (configuration not stated) | 6 | . | . | -1 | . | .
CCC(C)N(C(=O)CSc1ccc(NC(C)=O)cc1)C1CCS(=O)(=O)C1 (configuration not stated) | -2 | 10 | -1 | -4 | 0 | .
CC1(C)C(=O)Nc2ccccc2N1C(=O)COC(=O)c1cc(Cl)cc(Cl)c1 | 21 | . | . | -41 | . | -50*
COc1cc(SC#N)ccc1N=Cc1c(C)[nH]n(-c2ccc(Cl)cc2)c1=O | 25 | 21 | -14 | -41 | 0 | -38*
O=C(CCC1CCCC1)NCCS(=O)(=O)N1CCN(c2ccccc2)CC1 | 6 | . | 6 | -4 | . | .
O=Cc1[nH]c2ccccc2c1N(C(=O)CCl)c1ccccc1 | . | 24 | . | 35* | . | 34
O=C(Nc1ccc(F)cc1)C(=O)c1c(O)[nH]c2ccc([N+](=O)[O-])cc12 | -7 | . | 13 | 42* | . | -4
Nc1nc(Cl)c(N)c(NCC2(CO)CC(CCc3ccccc3)C2)n1 (configuration not stated) | . | . | . | 42* | . | 2
Cc1[nH]c2ccccc2c1/C=N/n1cnnc1 | 1 | -2 | -6 | -6 | 2 | .
C[N+]1=C(/C=C/Nc2ccccc2Cl)C(C)(C)c2ccccc21 | 1 | -9 | -2 | 13 | 0 | .
CC(C)(C)c1c(Cl)c(O)c(-c2ccccc2)c(=O)n1-c1ccccc1 | 2 | 48 | . | 36* | 0 | 41
COc1ccc(NC(=O)c2cc(CC(C)C)nc3ccccc23)cc1 | -3 | 0 | 0 | 2 | . | .
C/C(=N\NC(=O)c1cc(C2CC2)nc2ccccc12)c1ccc(O)cc1O | 2 | 1 | 13 | -44 | . | -6
CN(Cc1c(F)cccc1Cl)C(=O)c1cc2ccccc2o1 | 17 | 6 | 5 | -7 | 0 | .
CCCCCC(=O)N=Nc1c(O)[nH]c2ccc([N+](=O)[O-])cc12 | -10 | 6 | 9 | -11 | 0 | .
Cc1ccc(CNC(=O)c2ccc(COc3ccccc3)cc2)cc1 | 2 | -3 | -7 | 8 | 0 | .
CCc1nc2sc3c(=O)[nH]cnc3c2c2c1CSC(C)(C)C2 | -11 | 27 | 22 | 37* | . | 31
CCCC(NC(=O)Cc1c(C)c2cc3c(C)c(C)oc3c(C)c2oc1=O)C(=O)N[C@@H](Cc1ccccc1)C(=O)O (some centres not stated) | . | 14 | 3 | 52* | . | -19
Cc1ccc(N=Cc2cc(Cc3ccccc3Cl)cc([N+](=O)[O-])c2O)c(O)c1 | 29 | 44 | 8 | 30 | -1 | 30
